Assay results collected from several papers.
Target: Tyrosine-protein kinase TXK (TXK, Homo sapiens, UniProt P42681)
Residues used in one study (P42681 1-527): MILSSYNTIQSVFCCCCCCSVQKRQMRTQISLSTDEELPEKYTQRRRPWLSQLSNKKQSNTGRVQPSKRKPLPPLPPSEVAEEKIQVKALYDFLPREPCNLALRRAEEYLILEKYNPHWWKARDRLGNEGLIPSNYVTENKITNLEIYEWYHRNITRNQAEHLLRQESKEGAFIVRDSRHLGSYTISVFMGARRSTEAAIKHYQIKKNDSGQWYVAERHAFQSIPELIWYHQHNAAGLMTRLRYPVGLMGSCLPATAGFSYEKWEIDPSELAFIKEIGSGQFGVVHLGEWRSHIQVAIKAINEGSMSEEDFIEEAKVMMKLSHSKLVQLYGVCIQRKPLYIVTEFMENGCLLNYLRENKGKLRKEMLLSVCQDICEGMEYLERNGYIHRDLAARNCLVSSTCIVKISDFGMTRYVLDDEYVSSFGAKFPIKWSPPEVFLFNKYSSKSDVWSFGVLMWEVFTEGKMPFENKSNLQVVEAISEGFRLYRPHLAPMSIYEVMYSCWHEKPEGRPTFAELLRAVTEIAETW

SMILES | read-out | action | technique | concentration | endpoint | result
Nc1ncc(-c2nc(N3CCOCC3)nc(N3CCOCC3)n2)c(C(F)F)n1 | binding | – | competition with immobilised ligand | 10 µM | remaining binding | 56%
COc1ncccc1-c1cnn2ccc(N3CCN(C(=O)OC(C)C)CC3)nc12 | binding | – | competition with immobilised ligand | 1 µM | remaining binding | 74%
CC(C)(C)c1cc(C=C(C#N)C#N)cc(Br)c1O | enzyme activity | inhibitor | – | 0.5 µM | remaining activity | 108%
N#CC1(c2ccccn2)CCN(Cc2cc(C(=O)O)c(=O)n3ccccc23)CC1 | binding | – | competition with immobilised ligand | 1 µM | remaining binding | 100%
O=c1[nH]c2ccccc2n1C1CCN(Cc2ccc(-c3[nH]c4cc5ncnc5cc4nc3-c3ccccc3)cc2)CC1 | enzyme activity | – | – | 0.5 µM | remaining activity | 104%
Cc1nn(C)cc1-c1nc2c(N3CCN(Cc4ccc(Cl)cc4)CC3)c(Cl)cnc2[nH]1 | binding | – | competition with immobilised ligand | 1 µM | remaining binding | 100%
Cn1cncc1[C@](O)(COc1ccc(C#N)cc1-c1ccc(OC(F)(F)F)cc1)c1ccc(C#N)cc1 | binding | – | competition with immobilised ligand | 1 µM | remaining binding | 87%
COc1cc(Nc2ncc(F)c(Nc3ccc4c(n3)NC(=O)C(C)(C)O4)n2)cc(OC)c1OC | binding | – | – | 10 µM | inhibition | 90%
